Only some compounds are listed: those with a hit (about 2.2% of all), similar ones and a draw of the others.
FLuc act counter – FLuc activators, initial screening, artefact control for FLuc-dependent activation tests, biochemical, ATPlite luminescence. Luciferin 4-monooxygenase (Photinus pyralis), P08659. ATPlite luciferase biochemical, 10 min; 0 = ATP-free wells, 1 = DMSO control. activation factor at 10 µM. 200,000 tested, under 10 active. AID 1027, 2008;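 active = luciferase activation factor, scaled between plate controls, of at least 2 with compound at 10 µM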
Target sequence (P08659 whole entry, looked up): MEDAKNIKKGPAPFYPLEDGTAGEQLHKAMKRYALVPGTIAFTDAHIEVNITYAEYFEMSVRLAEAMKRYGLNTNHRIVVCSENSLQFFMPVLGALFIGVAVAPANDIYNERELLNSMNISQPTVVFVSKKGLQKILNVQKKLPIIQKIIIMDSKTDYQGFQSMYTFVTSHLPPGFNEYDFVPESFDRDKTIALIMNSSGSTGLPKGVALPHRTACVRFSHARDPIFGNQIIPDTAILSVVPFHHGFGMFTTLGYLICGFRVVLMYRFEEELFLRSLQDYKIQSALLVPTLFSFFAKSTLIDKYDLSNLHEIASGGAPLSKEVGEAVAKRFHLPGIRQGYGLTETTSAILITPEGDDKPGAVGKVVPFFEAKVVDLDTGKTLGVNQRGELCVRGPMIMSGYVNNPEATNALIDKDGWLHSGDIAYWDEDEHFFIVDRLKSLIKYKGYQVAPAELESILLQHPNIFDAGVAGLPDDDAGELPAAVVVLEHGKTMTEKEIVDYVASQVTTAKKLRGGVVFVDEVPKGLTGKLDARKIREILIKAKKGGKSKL
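assay system = Luciferase/luciferin detection reagent, cell-free biochemical luciferase assay | also added = ATP substrate | times = 10 min post-reagent at room temperature | measured by = luminescence from luciferase reaction | measure = luciferase activation, seen as luminescence increase over controls | benchmarks = low control with PBS replacing ATP, high control enzyme plus ATP without compound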
PPC-1+TRAIL kill – compounds killing PPC-1 cancer cells with TRAIL present, primary screen, TRAIL potentiator project, ATPLite luminescence, uHTS; PPC-1 cells + TRAIL, ATPLite viability luminescence; cell killing (% activity), % at 4 µM or 5 µM; 220,000 tested, 0.41% active;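 active = cell killing above 50% in the first pass at 4 µM, then a duplicate retest at 5 µM averaging 50% or more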;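 note: plate controls were cells with TRAIL plus DMSO for no effect and medium-only wells lacking cells for full effect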
FLuc inh counter – firefly luciferase enzyme inhibitors, primary screen, artefact control for luciferase-based inhibitor screens, biochemical, luminescence, ATPLite | Luciferin 4-monooxygenase (Photinus pyralis), P08659 | 10 min | inhibition, % at 10 µM | 200,000 tested, 1.5% active | AID 1006, 2008;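 active = inhibition above about 50% when tested at 10 µM, limit read from the data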
C8 TRAIL sens – viability loss with TRAIL in NB7+C8 cells, primary screen, TRAIL sensitizer project, cell-based, ATPlite luminescence; inhibition (viability loss, TRAIL sensitization), % at 10 µM; 360,000 tested, 1% active; AID 624354, 2012;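 active = compounds causing at least 50% loss of cell viability in the single-dose screen, relative to plate controls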
STAT3 blocker – IL-6 driven STAT3 reporter inhibitors, primary screen, U3A cells, luciferase, luminescence, MLSCN library. IL-6 STAT3-luciferase reporter; host cell line lacks STAT1. inhibition, % at 5.5 µM. 190,000 tested, 0.89% active;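 active = inhibition above the mean inhibition across all screened compounds plus 3 SD, cut at about 44% in these data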;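 note: 0% = DMSO only wells and 100% = 100 µM nifuroxazide control wells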
HSP90 inh – HSP90 inhibitors, primary screen, cell lysate, luminescence | inhibition, % at 5.6 µM | AID 1789, 2009 | Rabbit reticulocyte lysate, luciferase refolding luminescence, 3 h | 290,000 tested, 0.91% active | Heat shock protein HSP 90 (rabbit reticulocyte lysate; luciferase refolding);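 active = inhibition above the screen-wide mean plus 3 SD, computed separately per campaign, cut at about 16% in these data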;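 note: 0% = DMSO wells and 100% = 60 µM geldanamycin wells; inhibitors lower the luminescence because luciferase stays unfolded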
Active calls of the source: *.

Screening CC1Cc2cc(S(=O)(=O)N3CCN(c4ccccc4F)CC3)ccc2N1C(=O)C1CC1 (configuration not stated) returned C8 TRAIL sens 17.5 and HSP90 inh 3.5.
Cc1occc1C(=O)N/N=C/c1ccc(OCc2ccccc2)cc1 was read as PPC-1+TRAIL kill 1.9, C8 TRAIL sens -5.4 and HSP90 inh 10.5.
Cc1cc(C(=O)COC(=O)c2ccc[nH]c2=O)c(C)n1-c1ccccc1F was read as PPC-1+TRAIL kill 41.7, C8 TRAIL sens 58.6* and HSP90 inh 4.9.
Screening COc1ccc(/C=C/C(=O)C2C(=O)C=C(C)OC2=O)cc1O (configuration not stated) returned FLuc act counter 0.2, PPC-1+TRAIL kill 25.1, FLuc inh counter 82.9*, C8 TRAIL sens 45.1, STAT3 blocker -33.9 and HSP90 inh 0.7.
`O=C(N/N=C/c1cccnc1)c1cccc(Cl)c1` gave C8 TRAIL sens 0.7 and HSP90 inh -4.8.
`O=C1c2ccccc2C(=O)c2cc(N3CCCCC3)ccc21` gave C8 TRAIL sens 86.5*.
For Cc1noc(C)c1COC(=O)c1ccc(F)c(S(=O)(=O)N2CCOCC2)c1 the results were C8 TRAIL sens -16.9.
COC(=O)c1ccc(NC(=O)C(=O)N2CCCC2)cc1 was read as FLuc act counter 0.8, PPC-1+TRAIL kill -4.1, FLuc inh counter 21.5, C8 TRAIL sens 24.8, STAT3 blocker -1.1 and HSP90 inh 16.5*.
C=CCn1c(SCC(=O)NCC)nnc1-c1cc2c(s1)CCC(CC)C2 (configuration not stated) was read as FLuc act counter 0.8, PPC-1+TRAIL kill 1.1, FLuc inh counter 20.4, C8 TRAIL sens 9.9, STAT3 blocker -9.7 and HSP90 inh -1.3.
`O=[N+]([O-])c1ccc(Cl)c(CN2CCN(c3ncc(Cc4ccccc4)cn3)CC2)c1` gave C8 TRAIL sens -7.3.
For O=C1Nc2ccccc2C1(O)C/C(=N/O)c1ccccc1 (configuration not stated) the results were FLuc act counter 1.1, PPC-1+TRAIL kill 10.8, FLuc inh counter -8.5, C8 TRAIL sens -6.6, STAT3 blocker 1.2 and HSP90 inh -1.2.
Screening O=C1Nc2ccccc2N(C(=O)c2ccc3ccccc3c2)C1c1nc2ccccc2[nH]1 (configuration not stated) returned C8 TRAIL sens 58.2*.
Cc1ccnc(NC(=O)c2ccc(N3C(=O)CCC3=O)cc2)c1 was read as FLuc act counter 0.2, PPC-1+TRAIL kill 16.0, FLuc inh counter 78.6*, C8 TRAIL sens 26.3, STAT3 blocker 0.1 and HSP90 inh 7.4.
Cc1ccccc1NC(=O)c1ccc(CN2CCC(Cc3ccccc3)CC2)cc1 was read as FLuc act counter 1.1, PPC-1+TRAIL kill 23.5, FLuc inh counter -5.4, C8 TRAIL sens 10.6, STAT3 blocker 49.5* and HSP90 inh 4.0.
For COc1ccccc1N1CCN(C(=O)CSc2ncccc2-c2nc3ccccc3[nH]2)CC1 the results were FLuc act counter 1, PPC-1+TRAIL kill 8.4, FLuc inh counter -1.3, C8 TRAIL sens -6.3, STAT3 blocker 27.9 and HSP90 inh 22.2*.
COc1ccc(-n2ncc3c2CC(C)(C)CC3NC(=O)c2ccc(OC)o2)cc1 (configuration not stated) was read as C8 TRAIL sens 6.1 and HSP90 inh -3.1.
Screening Cc1cc(C)n(-c2ccc(C(=O)Nc3ccccn3)cc2)n1 returned FLuc act counter 0.3, PPC-1+TRAIL kill -17.4, FLuc inh counter 65.3*, C8 TRAIL sens 49.0, STAT3 blocker 34.7 and HSP90 inh 6.1.
COC(=O)c1ccc(-c2ccc(Cl)cc2)nc1C was read as FLuc act counter 0.5, PPC-1+TRAIL kill 17.0, FLuc inh counter 50.5*, C8 TRAIL sens 45.6, STAT3 blocker 10.2 and HSP90 inh -2.1.
Screening c1ccc(-c2noc(COc3ccc4c(c3)OCO4)n2)cc1 returned FLuc act counter 0.9, PPC-1+TRAIL kill 26.1, FLuc inh counter 13.5, C8 TRAIL sens 3.2, STAT3 blocker -10.8 and HSP90 inh -4.0.
For Cc1ccc(NC(=O)c2ccc3c(c2)OCCO3)nc1 the results were C8 TRAIL sens 74.3*.
`CCCCCCCC(=O)Nc1ccc(C(=O)N/N=C/c2cccc([N+](=O)[O-])c2)cc1` gave FLuc act counter 1.1, PPC-1+TRAIL kill 20.0, FLuc inh counter -7.6, C8 TRAIL sens 56.6*, STAT3 blocker 0.5 and HSP90 inh -1.3.
For COc1cc(NC(=O)c2cc3cccc(OC)c3o2)cc(C(=O)Nc2cccc(C(F)(F)F)c2)c1 the results were PPC-1+TRAIL kill 31.8 and C8 TRAIL sens 51.2*.
For Cn1c(=O)c2ccccc2n(Cc2ccccc2F)c1=O the results were FLuc act counter 1.1, PPC-1+TRAIL kill 10.3, FLuc inh counter -6.4, C8 TRAIL sens 0.0, STAT3 blocker 13.4 and HSP90 inh 7.0.
`Cc1ccccc1OCC(=O)N/N=C/c1cc2ccccc2nc1Cl` gave FLuc act counter 1, PPC-1+TRAIL kill 27.6, FLuc inh counter 2.4, C8 TRAIL sens 4.0, STAT3 blocker 15.5 and HSP90 inh 0.7.
Screening Cc1cc(Cl)ccc1C(O)c1ncc(-c2ccc(Cl)cc2)[nH]1 (configuration not stated) returned C8 TRAIL sens -15.1.
C#CCn1c(=NC(=O)c2ccc(S(=O)(=O)N3CCc4ccccc4C3)cc2)sc2cc(S(N)(=O)=O)ccc21 was read as FLuc act counter 1, PPC-1+TRAIL kill 61.0*, FLuc inh counter -3.5, C8 TRAIL sens 23.2, STAT3 blocker -57.1 and HSP90 inh 1.0.
Cc1ccc(S(=O)(=O)Oc2ccc(/C=C3\N=C(c4cccc(C)c4)OC3=O)cc2)cc1 was read as FLuc act counter 1, PPC-1+TRAIL kill 6.5, FLuc inh counter -3.3, C8 TRAIL sens -8.2, STAT3 blocker 0.4 and HSP90 inh -3.0.
`Cc1ccc(S(=O)(=O)N(C)S(=O)(=O)c2ccc(C#N)cc2)cc1` gave HSP90 inh 1.0.
`CCC(=O)N1CCN(c2nc(CC)nc3sc4c(c23)CCCC4)CC1` gave C8 TRAIL sens 1.9 and HSP90 inh 4.1.
`O=C(Nc1nc2ccccc2[nH]1)C1CCCC1` gave FLuc act counter 0.6, PPC-1+TRAIL kill 22.7, FLuc inh counter 38.9, C8 TRAIL sens 8.8, STAT3 blocker -3.7 and HSP90 inh -2.4.
For Cc1cc(C)n(C(=O)C(C)N2C(=O)c3ccccc3C2=O)n1 (configuration not stated) the results were FLuc act counter 1, PPC-1+TRAIL kill -6.5, FLuc inh counter -4.4, C8 TRAIL sens -7.2, STAT3 blocker 5.9 and HSP90 inh 2.8.
CS(=O)(=O)c1ccc(C(=O)N2CCN(Cc3ccccc3)CC2)cc1 was read as FLuc act counter 1.1, PPC-1+TRAIL kill 20.4, FLuc inh counter -6.1, C8 TRAIL sens -0.1, STAT3 blocker 7.3 and HSP90 inh 1.8.
For COc1ccc(N2CCN(C(=O)COC(=O)CCOc3ccc(C(C)(C)C)cc3)CC2)cc1 the results were C8 TRAIL sens -14.9.
O=C(/C=C/c1ccc2c(c1)OCO2)NCCS(=O)(=O)N1CCN(c2ccccc2)CC1 was read as C8 TRAIL sens 2.7.
`COc1ccc(-c2noc(-c3ccc4c(c3)OCO4)n2)cc1` gave FLuc act counter 0.5, PPC-1+TRAIL kill 29.1, FLuc inh counter 48.2, C8 TRAIL sens 45.4*, STAT3 blocker 17.3 and HSP90 inh -3.3.

From PubChem
